From PubChem BioAssay AID504382 (The Scripps Research Institute Molecular Screening Center, 2011)
Hit rate of the full screen: of about 2,500 compounds, about 460 (18%) were called active. Only a sample is shown. Values without a mark were called inactive.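 The calls were made as follows: active = mean activation above a cutoff of low control average plus 3 SD from the earlier screen (cut at about 12% in these data); inactive = the rest.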

experiment: compound fluorescence interference without thin filaments, confirmation, artefact control for cardiac RTF calcium sensitizer project, biochemical (AID 504382); details: IANBD fluorescence interference counterscreen, buffer, EC20 Ca2+; at 7.2 µM; stronger effect = higher value; scaled: EC20 calcium 0, EC100 calcium 100
Outline: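 Technique: fluorescence, 480/540 nm / Medium: MOPS-based buffer with KCl, MgCl2, EGTA, NTA, DTT, pH 7.2 / Probe or stimulus: calcium at EC20 level, 0.472 mM final / Repeats: triplicate wells per compound / Times: 15 min compound exposure at 25 °C / Measure: compound fluorescence interference relative to control well signal range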

In order of falling fluorescence artifact activation:
1. O=C1c2ccccc2C(Nc2cccnc2)N1Cc1ccccc1Cl (stereo not given)  10.4%
2. COc1ccccc1C(=O)Oc1ccc2c(c1)O/C(=C\c1ccncc1)C2=O  8.13%
3. COc1cc(CCCN2C(=S)NC[C@@H]2CC2CCCCC2)cc(OC)c1OC  7.7%
4. CCOC(=O)c1sc(-c2ccc(F)cc2)cc1NC(=O)Nc1ccccc1OC  7.09%
5. Cc1cc2nc3c(=O)[nH]c(=S)[nH]c3nc2cc1NC(=O)C(F)(F)F  5.96%
6. CCOc1ccc(C2CC(c3c(O)c4ccccc4oc3=O)=NN2c2ccccc2)cc1OC (stereo not given)  5.17%
7. CCOC(=O)c1sc(N)c(C#N)c1COC(=O)CNC(=O)c1cc(OC)c(OC)c(OC)c1  3.51%
8. O=C(CC1SC(N2CCCCC2)=NC1=O)Nc1ccc(C(=O)NCc2ccccc2)cc1 (stereo not given)  3.4%
9. COc1ccc(CNc2nn[nH]n2)cc1OC  2.6%
10. Cc1ccc(C(=O)Nc2ccc3c(c2)ncn3C)cc1  2.41%
11. Cc1c(CN2CCCC(C)C2)c(O)n(CCO)c(=O)c1C#N (stereo not given)  1.74%
12. Cc1cc(C(=O)NNC(=S)Nc2ccccc2C)cs1  1.65%
13. Cc1ccc(-n2nc(C)c(=O)c(-c3ccccc3)c2NC(=O)c2cccs2)cc1  1.25%
14. N#C/C(=C\c1ccc(-c2ccccc2C(=O)O)o1)c1nc2ccccc2[nH]1  1.15%
15. O=C(CN1C(=O)c2ccccc2C1=O)NCc1ccc(N2CCOCC2)cc1  1.1%
16. CCCCNc1nc(-c2ccccc2)nc(-n2ccnc2)n1  1.09%
17. NC(=O)NNC1=Nc2cccc3cccc1c23  1.01%
18. COc1ccc(/C(O)=C2\C(=O)C(=O)N(Cc3ccco3)C2c2cc(OC)ccc2OC)cc1 (stereo not given)  0.4%
19. COc1ccc(NC(=O)NS(=O)(=O)c2ccc(C)cc2)cn1  0.39%
20. O=C1NC(c2ccco2)Nc2sc3c(c21)CCN(Cc1ccccc1)C3 (stereo not given)  0.37%
21. c1ccc2c(c1)CCCN2Cc1nnnn1CC1CCCO1 (stereo not given)  0.36%
22. O=C(COc1ccc(Cl)cc1[N+](=O)[O-])N1CCCCCC1  0.34%
23. Cc1ccc([C@@H]2C3COCC=C3C(C#N)=C(N)C2(C#N)C#N)o1 (stereo not given in full)  0.32%
24. CN1CCN(CCOc2ccc(Cc3ccccc3)cc2)CC1  0.23%
25. CC(Oc1ccc(S(=O)(=O)N2CCCC2)cc1[N+](=O)[O-])C(=O)N(C)c1ccccc1 (stereo not given)  0.2%
26. CCOP(=O)(OCC)/C(=N/OC(=O)c1ccc(OC)cc1)C(N)=O  0.15%
27. COc1ccc(OCC(=O)OCCNC(=O)c2cccnc2)cc1  0.14%
28. O=C(C1CCN(Cc2ccc(OCc3ccccc3)cc2)CC1)N1CCCC1  0.13%
29. Cc1ccc(/C=C2\Oc3c(ccc(O)c3CN3CCN(C)CC3)C2=O)cc1  0.13%
30. COc1ccc(NC(=O)CS(=O)(=O)c2cccc(Cl)c2)cc1  0.13%
31. CC(C)C[C@@H](CN=[N+]=[N-])N1CCN(C)CCC1=O  0.09%
32. N#C/C(=C/c1ccc(N2CCOCC2)o1)c1nc2ccccc2[nH]1  0.08%
33. C=CCN1C(=O)C(Cc2cccc(Cl)c2)S/C1=N/N=C/c1ccco1 (stereo not given)  0.07%
34. O=C(N1CCOCC1)N1CCC(n2nnc3ccccc32)CC1  0.06%
35. S=C1NC2=C(CCC/C2=C\c2ccccc2)C(c2ccccc2)N1 (stereo not given)  0.06%
36. COc1ccc(/C=C2\Oc3cc(OCC(N)=O)ccc3C2=O)cc1OC  0.06%
37. CCOc1ccc(C2C(C#N)=C(N)SC(N)=C2C#N)c(OCC)c1  0.05%
38. O=c1cc(CN2CCCc3ccccc32)nc2sccn12  0.01%
39. Cc1ccsc1C1C=C(c2cccc(Br)c2)Nc2ncnn21 (stereo not given)  -0.01%
40. CCOc1cc(C2C3=C(CCCC3=O)N(C)C3=C2C(=O)CCC3)cc(Cl)c1O  -0.02%
41. Cc1cc2cc(C=C(C#N)C#N)c(Cl)nc2cc1C  -0.03%

For `N#C/C(=C\c1ccc(N2CCOCC2)o1)c1nc2ccccc2[nH]1`, the fluorescence artifact activation was 14.2% (active).
For `CCOc1cc(C2C(C#N)=C(N)OC(C)=C2C(C)=O)cc(Br)c1O` (stereo not given), the fluorescence artifact activation was 37.6% (active).
With `c1ccc2c(c1)CCCN2Cc1nnc2n1CCCCC2` the fluorescence artifact activation was 37% (active).
For `CN1CCN(/N=C/c2ccc(OCc3ccccc3)cc2)CC1`, the fluorescence artifact activation was 107% (active).
For `OCCN1CCN(CC(O)COc2ccc(C34CC5CC(CC(C5)C3)C4)cc2)CC1` (stereo not given), the fluorescence artifact activation was 32.1% (active).
In the case of `O=C(COc1ccc(Cl)cc1[N+](=O)[O-])N1CCCCC1`, the fluorescence artifact activation is reported as 18.1% (active).
In the case of `CCOC(=O)c1sc(=NC(=O)c2cc(OC)c(OC)c(OC)c2)n(C)c1C`, the fluorescence artifact activation is reported as 80.1% (active).
For `O=C(Oc1ccc2c(c1)O/C(=C\c1ccncc1)C2=O)c1ccccc1`, the fluorescence artifact activation was 33% (active).
For `COc1ccc(NC(=O)CC2C(=O)N(Cc3ccco3)C(=S)N2C(C)C)cc1` (stereo not given), the fluorescence artifact activation was 23.2% (active).
